# High-throughput results as filed in PubChem.
# Most compounds without a hit are left out; they make up all but 2.2% or so of the library.
# core dimer inh – HCV core protein dimerization inhibition; 300,000 tested, 0.33% active; TR-FRET GST/Flag-core106 dimerization, 1536-well; inhibition, % at 5 µM;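 active means inhibition above the mean of all tested compounds plus 3 SD, set per screening campaign, cut at about 45% in these data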
#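 Assay system: Tagged HCV core106 pair (GST and Flag) | Buffer or medium: KF-containing HEPES buffer, pH 7.45, DTT, CHAPS, BSA | Also added: Eu donor and XL665 acceptor anti-tag antibodies | Dosing: One concentration, 5 µM, in 0.5% DMSO | Timing: 4 h at 22.5 °C | Technique: TR-FRET 671 and 617 nm emission | Repeats: Singlicate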
# GPR7 antag – human neuropeptides B/W receptor 1 antagonism; P48145; GPR7-expressing cells, fluorescence antagonist assay; inhibition, % at 4.4 µM; 290,000 tested, 1.1% active; AID 1861; in the data active means inhibition above about 16%, passing the limit was not always enough;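 further: cells stimulated with the agonist NPW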
# GRK2 inh – blocks RNA aptamer binding to human GRK2 | 330,000 tested, 0.59% active | AID 488847 | P25098 | inhibition of aptamer binding, % at 10 µM | bead flow cytometry, FAM-aptamer displacement from GRK2;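 active means inhibition of aptamer binding above 40%, roughly 3 SD of noise, on plates passing a quality check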;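 further: median bead fluorescence of bound FAM aptamer so fluorescent compounds give negative values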
# DAGLB inhibitor – diacylglycerol lipase beta (human) inhibition; Q8NCG7; HEK293T DAGLB membrane lysate, EnzChek fluorogenic substrate; inhibition, % at 5.17 µM; 340,000 tested, 0.059% active; AID 504411; in the data active means inhibition above about 34%
# Target sequence (Q8NCG7 whole entry, looked up): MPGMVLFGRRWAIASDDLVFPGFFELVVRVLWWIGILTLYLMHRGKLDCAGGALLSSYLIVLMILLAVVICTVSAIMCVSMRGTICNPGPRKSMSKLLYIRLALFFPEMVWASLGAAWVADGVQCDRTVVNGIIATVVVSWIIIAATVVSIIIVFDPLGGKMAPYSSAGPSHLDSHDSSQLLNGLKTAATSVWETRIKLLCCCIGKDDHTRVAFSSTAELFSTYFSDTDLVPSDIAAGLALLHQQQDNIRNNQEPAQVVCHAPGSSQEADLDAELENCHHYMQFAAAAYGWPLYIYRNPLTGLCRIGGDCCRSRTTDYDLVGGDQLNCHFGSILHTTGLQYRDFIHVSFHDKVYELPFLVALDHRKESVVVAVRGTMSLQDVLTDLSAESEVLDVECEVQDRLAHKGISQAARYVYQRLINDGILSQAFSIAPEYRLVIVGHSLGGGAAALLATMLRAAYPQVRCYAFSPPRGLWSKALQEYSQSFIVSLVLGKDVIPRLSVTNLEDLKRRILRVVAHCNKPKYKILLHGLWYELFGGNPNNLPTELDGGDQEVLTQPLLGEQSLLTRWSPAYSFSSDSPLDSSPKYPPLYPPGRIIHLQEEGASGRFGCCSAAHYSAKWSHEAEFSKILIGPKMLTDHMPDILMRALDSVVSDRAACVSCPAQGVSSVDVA
# DNA FID counter-1 – displaces DNA intercalator in HCV helicase counter-screen. 290,000 tested, 0.17% active. AID 1845. DNA fluorescent intercalator displacement, fluorescence. inhibition, % at 7.9 µM;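 further: higher means more ethidium bromide displaced from hairpin DNA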
# NS3 helicase inh – HCV NS3 helicase inhibition | inhibition, % at 10.9 µM | NS3 helicase DNA unwinding, Cy5 molecular beacon fluorescence | 290,000 tested, 0.56% active | AID 1800;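 active means inhibition above the mean of all tested compounds plus 3 SD, set per campaign, cut at about 35% in these data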
#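 Material: hepatitis C virus NS3 helicase domain fragment enzyme; measured by: Cy5 fluorescence, 0 and 60 min reads; control set: DMSO and thioflavine S; incubation: 60 min unwinding reaction at 25 °C after ATP addition; read-out basis: % inhibition from 60/0 min fluorescence ratio, DMSO 0%, thioflavine S 100%; repeats: singlicate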
# NS3 helicase cf – confirmation of Hepatitis C virus NS3 helicase inhibitors | 1,600 tested, 31% active | shares compounds with NS3 helicase inh | NS3 helicase DNA unwinding, Cy5 molecular beacon fluorescence | inhibition, % at 10.9 µM | AID 1943;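 active means inhibition above the mean of all tested compounds plus 3 SD, cutoff set per campaign, cut at about 36% in these data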
# DNA FID counter-2 – counter-screen for HCV NS3 helicase inhibitors: DNA intercalator displacement; shares compounds with NS3 helicase inh; DNA fluorescent intercalator displacement, fluorescence; inhibition, % at 7.9 µM; 1,600 tested, 4% active;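 further: higher means more displacement of ethidium bromide from the DNA hairpin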
# FID counter DR – displaces fluorescent intercalator from DNA, HCV helicase counter-screen. IC50, µM. fluorescent intercalator displacement from DNA, fluorescence. shares compounds with NS3 helicase inh. 120 tested, under 10 active; call rule not given here
# GPR7 antag cf – human GPR7 antagonism, confirmation assay; shares compounds with GPR7 antag; inhibition, % at 4.4 µM; 2,400 tested, 52% active; GPR7-expressing cells, calcium fluorescence antagonist mode; in the data active means inhibition above about 24%;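 further: stimulated with the GPR7 agonist NPW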
# MCHR1 antagonist – counter-screen for GPR7 antagonists: antagonists of human MCHR1; shares compounds with GPR7 antag; AID 2148; 2,400 tested, 62% active; inhibition, % at 4.4 µM; MCHR1-expressing cells, fluorescence antagonist assay; in the data active means inhibition above about 22%
# GRK2 CP1 – confirmation of human GRK2 inhibitors displacing RNA aptamer | shares compounds with GRK2 inh | bead-bound GRK2, FAM-aptamer displacement, flow cytometry | aptamer displacement, % at 10 µM | 2,000 tested, 4% active;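 active means aptamer displacement above 40%, near three times the noise of non-fluorescent compounds, on plates passing quality checks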;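 further: negative values mostly reflect intrinsic compound fluorescence rather than true enhancement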
# FAM quench CP1 – counter-screen for GRK2 aptamer inhibitors: fluorescent aptamer quenchers; shares compounds with GRK2 inh; Carboxyfluorescein RNA aptamer on beads, flow cytometry quenching; hits give low values; fluorescence response (% of DMSO), % at 10 µM; 2,000 tested, under 10 active; AID 504580;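 active means compounds that quench the bead-bound fluorescent RNA probe, cutting fluorescence to under half of the solvent control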;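 further: counterscreen run without GRK2 so only probe quenching by compound is measured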
# DAGLB confirm – DAGLB (human) inhibition, confirmation screen; shares compounds with DAGLB inhibitor; HEK293T DAGLB membrane lysate, EnzChek fluorogenic substrate; inhibition, % at 5.17 µM; 190 tested, 73% active;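 active means mean inhibition over triplicate wells above a set limit taken from the primary lipase screen, cut at about 34% in these data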
# Numbers stand for hits; 0 = inactive; - = no result given. Unless noted, no stated cut-off is given here; in the data, active means inhibition above about 37%; inactive means the rest.
SMILES,core dimer inh,GPR7 antag,GRK2 inh,DAGLB inhibitor,DNA FID counter-1,NS3 helicase inh,NS3 helicase cf,DNA FID counter-2,others
O=C(COc1ccccc1F)Nc1ccc2c(c1)OCCO2,0,0,0,0,0,0,-,-,
Cc1cc(C)cc(NC(=O)c2nnn(Cc3cc(C)ccc3C)c2N)c1,0,51,0,0,0,0,-,-,GPR7 antag cf=87;MCHR1 antagonist=91
Cc1occc1C(=O)Nc1cccc(C(=O)O)c1,0,26,0,0,0,0,-,-,GPR7 antag cf=0;MCHR1 antagonist=0
Cc1c(Cl)cccc1NS(=O)(=O)c1ccc2c(c1)C1C=CCC1C(c1ccc(C(=O)O)cc1)N2 (stereo unspecified),0,0,52.0,0,0,39.3,54.6,42.6,GRK2 CP1=0;FAM quench CP1=0
O=C(O)CCNc1cc(N2CCN(C(=O)c3ccco3)CC2)c2noc3c2c1C(=O)c1ccccc1-3,0,0,83.0,0,0,56.9,76.3,0,GRK2 CP1=0;FAM quench CP1=0
O=C(CNC(=O)c1ccco1)OCc1c(F)cccc1Cl,0,25,0,0,0,0,-,-,GPR7 antag cf=0;MCHR1 antagonist=0
O=C(CCn1c(=S)oc2ccccc21)Nc1ccccc1Br,0,0,0,0,0,0,-,-,
O=C(NCCCN1CCOCC1)c1ccccc1N1C(=O)[C@@H]2Cc3c([nH]c4ccccc34)C(c3ccc(F)cc3)N2C1=O (stereo partly specified),0,0,0,0,0,0,-,-,
CCc1ccc(-c2csc(NC(=O)C3=COCCO3)n2)cc1,-,-,0,0,-,-,-,-,
CN(C)c1ccc(N=Nc2ccc(C(=O)O)cc2)cc1,0,0,54.0,0,0,62.5,0,0,GRK2 CP1=0;FAM quench CP1=0
COc1cccc(-n2c(SCc3cc(=O)oc4cc(O)c(O)cc34)nc3ccccc3c2=O)c1,0,0,0,40.0,0,85.9,134.2,0,FID counter DR=0;DAGLB confirm=0
O=C(O)c1cccc(-n2cccc2/C=C/[N+](=O)[O-])c1,0,0,51.0,0,0,41.4,40.5,0,GRK2 CP1=0;FAM quench CP1=0
CC(C)(C)c1ccc(S(=O)(=O)/N=C2\C=C(NS(=O)(=O)c3ccccc3)C(=O)c3ccccc32)cc1,0,0,0,39.4,0,43.4,82.0,60.3,DAGLB confirm=63.7
CCCCNC(=O)c1cc2nc3c(c(C(F)(F)F)n2n1)CCc1ccccc1-3,0,0,0,0,0,0,-,-,
O=C(NC(=S)NC(CO)Cc1ccccc1)c1ccc(F)cc1 (stereo unspecified),0,0,0,0,0,0,-,-,
Nc1c(S(=O)(=O)O)cc(NC(=O)c2ccccc2)c2c1C(=O)c1ccccc1C2=O,0,0,0,60.9,0,80.8,65.7,60.6,DAGLB confirm=71.7
NC(=S)N=Nc1c(O)[nH]c2ccccc12,0,0,0,0,0,0,-,-,
Cc1cc(C)c2c(c1)NC(C(=O)O)C1CC=CC21 (stereo unspecified),0,0,93.0,0,0,43.8,97.5,0,FID counter DR=0;GRK2 CP1=0;FAM quench CP1=0
O=C1/C(=C/C=C/c2ccco2)SC(=S)N1NS(=O)(=O)c1ccccc1,65.3,0,95.0,0,0,65.6,72.9,0,GRK2 CP1=0;FAM quench CP1=0
CC(=O)Oc1cc2c3c(c1)/C(=C1/SC(=S)NC1=O)C(=O)N3C(C)(C)C=C2C,0,0,-,50.2,0,53.3,80.4,0,DAGLB confirm=59.4
COc1ccc(NC(=O)CN(C)C(=O)CCCSc2nc3ccccc3[nH]2)cc1,0,-,0,0,-,-,-,-,
Oc1ccccc1C=Nc1cccc2ccccc12,0,0,0,0,0,0,-,-,
CCCCn1c(NS(=O)(=O)c2ccc(C)cc2)c(S(=O)(=O)c2ccccc2)c2nc3ccccc3nc21,0,0,0,0,0,37.8,71.7,0,FID counter DR=0;GRK2 CP1=0;FAM quench CP1=0
CN(C)S(=O)(=O)c1cccc(COC(=O)CNC(=O)c2ccc(Br)o2)c1,-,-,-,0,-,-,-,-,
CC(=O)OCC1=C(C(=O)O)N2C(=O)C(NC(=O)Cn3nc(C(F)F)c(Cl)c3C)C2SC1 (stereo unspecified),0,0,0,0,0,40.3,0,0,GRK2 CP1=0;FAM quench CP1=0
SMILES,core dimer inh,GPR7 antag,GRK2 inh,DAGLB inhibitor,DNA FID counter-1,NS3 helicase inh,NS3 helicase cf,DNA FID counter-2,others
COc1ccccc1C(=O)Nc1ccc2nc(SCC(=O)N(C)C)sc2c1,0,0,0,0,0,0,-,-,
Cc1cc(N=Nc2ccccc2C(=O)O)c(C)c(C)c1O,0,0,0,35.3,0,48.6,66.3,0,DAGLB confirm=48.3
CCCCC(O)(c1ccc(CC)cc1)C(CN1CCOCC1)c1ccccc1 (stereo unspecified),-,0,0,0,0,0,-,-,
CC(C)=NN1C(c2nonc2N)=NOC1(C)C,0,0,0,-,0,0,-,-,GRK2 CP1=0;FAM quench CP1=0
COc1ccc(CN2CCN(S(=O)(=O)c3ccc(C)cc3)CC2)cc1OC,0,-,0,0,-,-,-,-,
O=C1c2cc(CO)cc(O)c2C(=O)c2c(O[C@@H]3OC(CO)[C@@H](O)[C@@H](O)[C@@H]3O)cccc21 (stereo partly specified),0,-,0,0,-,-,-,-,
COc1ccc(S(=O)(=O)Nc2ccc3c(c2)n(C)c(=O)n3C)cc1,0,0,0,0,0,0,-,-,GRK2 CP1=0;FAM quench CP1=0
CCC(C)(C)NC(=O)CN(C(=O)CNS(=O)(=O)c1ccc(F)cc1)c1ccc2c(c1)OCCO2,0,0,0,0,0,0,-,-,
NC(=S)N=Nc1c(O)[nH]c2c(Br)cc(Br)cc12,0,34,0,-,0,0,-,-,GPR7 antag cf=0;MCHR1 antagonist=28
CC1CC(C)CN(C(=O)C(C)N(C)CC(=O)Nc2ccccc2Cl)C1 (stereo unspecified),0,0,0,0,0,0,-,-,
C=CCN1C(=O)/C(=C/c2ccc(-c3ccc(F)cc3)o2)SC1=S,0,0,43.0,0,0,78.3,0,0,GRK2 CP1=0;FAM quench CP1=0
O=c1cc2oc3cc(O)c(O)cc3c(-c3ccccc3[N+](=O)[O-])c-2cc1O,0,0,0,43.4,0,63.9,108.7,0,FID counter DR=0;DAGLB confirm=0
